Test results as given in ChEMBL document CHEMBL2434891, “Design, synthesis, and in vitro cancer cell growth inhibition evaluation and antimalarial testing of trioxanes installed in cyclic 2-enoate substructures” (Eur J Med Chem, 2013).

Experiments:
SF-268 = experiment: Cytotoxicity against human SF268 cells after 72 hrs by SRB assay; assay type: functional; details: SF-268, 72 h
SNB-75 = experiment: Cytotoxicity against human SNB75 cells after 72 hrs by SRB assay; assay type: functional; details: SNB-75, 72 h
U-251 = experiment: Cytotoxicity against human U251 cells after 72 hrs by SRB assay; assay type: functional; details: U-251, 72 h
SF-539 = experiment: Cytotoxicity against human SF539 cells after 72 hrs by SRB assay; assay type: functional; details: SF-539, 72 h
KM12 = experiment: Cytotoxicity against human KM12 cells after 72 hrs by SRB assay; assay type: functional; details: KM12, 72 h
DMS-273 = experiment: Cytotoxicity against human DMS273 cells after 72 hrs by SRB assay; assay type: functional; details: DMS-273, 72 h
NCI-H460 = experiment: Cytotoxicity against human NCI-H460 cells after 72 hrs by SRB assay; assay type: functional; details: NCI-H460, 72 h
MDA-MB-231 = experiment: Cytotoxicity against human MDA-MB-231 cells after 72 hrs by SRB assay; assay type: functional; details: MDA-MB-231, 72 h
St-4 = experiment: Cytotoxicity against human St-4 cells after 72 hrs by SRB assay; assay type: functional; details: St-4, 72 h
OVCAR-5 = experiment: Cytotoxicity against human OVCAR5 cells after 72 hrs by SRB assay; assay type: functional; details: OVCAR-5, 72 h
SNB-78 = experiment: Cytotoxicity against human SNB78 cells after 72 hrs by SRB assay; assay type: functional; details: SNB-78, 72 h
SK-OV-3 = experiment: Cytotoxicity against human SKOV3 cells after 72 hrs by SRB assay; assay type: functional; details: SK-OV-3, 72 h
MKN-7 = experiment: Cytotoxicity against human MKN7 cells after 72 hrs by SRB assay; assay type: functional; details: MKN-7, 72 h
HCT-116 = experiment: Cytotoxicity against human HCT116 cells after 72 hrs by SRB assay; assay type: functional, cell-based; details: HCT-116, 72 h
Procedure, shortened: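 Adherent cells grown at 37 °C and 5% CO2. Seeded at 1×10^4/well 24 h before dosing, then 72 h at 10–0.01 µg/mL final. Fixed with cold 50% TCA, stained with 0.4% SRB, dye extracted in 10 mM Tris, read at 540 nm.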

DU-145 = experiment: Cytotoxicity against human DU145 cells after 72 hrs by SRB assay; assay type: functional; details: DU-145, 72 h
MV4-11 = experiment: Antiproliferative activity against human MV4-11 cells after 72 hrs by MTT assay; assay type: functional, cell-based; details: MV4-11, 72 h
SF-295 = experiment: Cytotoxicity against human SF295 cells after 72 hrs by SRB assay; assay type: functional; details: SF-295, 72 h
[1] = Cytotoxicity against human HBC5 cells after 72 hrs by SRB assay; assay type: functional; details: HBC5, 72 h
NCI-H23 = experiment: Cytotoxicity against human NCI-H23 cells after 72 hrs by SRB assay; assay type: functional; details: NCI-H23, 72 h
HCT-15 = experiment: Cytotoxicity against human HCT15 cells after 72 hrs by SRB assay; assay type: functional; details: HCT-15, 72 h
NCI-H522 = experiment: Cytotoxicity against human NCI-H522 cells after 72 hrs by SRB assay; assay type: functional; details: NCI-H522, 72 h
MCF7 = experiment: Cytotoxicity against human MCF7 cells after 72 hrs by SRB assay; assay type: functional; details: MCF7, 72 h
ACHN = experiment: Cytotoxicity against human ACHN cells after 72 hrs by SRB assay; assay type: functional
LOX IMVI = experiment: Cytotoxicity against human LOXIMVI cells after 72 hrs by SRB assay; assay type: functional
HT-29 = experiment: Cytotoxicity against human HT-29 cells after 72 hrs by SRB assay; assay type: functional; details: HT-29, 72 h
[2] = Cytotoxicity against human RXF631L cells after 72 hrs by SRB assay; assay type: functional; details: RXF 631, 72 h
MKN-74 = experiment: Cytotoxicity against human MKN74 cells after 72 hrs by SRB assay; assay type: functional; details: MKN-74, 72 h
MKN-28 = experiment: Cytotoxicity against human MKN28 cells after 72 hrs by SRB assay; assay type: functional; details: MKN-28, 72 h
[3] = read-out: LC50 (the source's name)

`COc1ccc(C2O[C@]34CC(c5cccc(OC)c5)OC(=O)C3=C[C@@]2(C)OO4)cc1` (some centres not stated) showed a TGI (SF-268) of 36 µM, a GI50 (SF-268; read-out: GI50) of 14 µM and a CC50 (SF-268; [3]) of 92 µM. It also gave a TGI (SNB-75) of 28 µM, a GI50 (SNB-75; read-out: GI50) of 12 µM and a CC50 (SNB-75; [3]) of 64 µM. For the same compound, the TGI (U-251) was 33 µM, the GI50 (U-251; read-out: GI50) was 16 µM and the CC50 (U-251; [3]) was 68 µM. It also gave a TGI (SF-539) of 5.4 µM, a GI50 (SF-539; read-out: GI50) of 2800 nM and a CC50 (SF-539; [3]) of 14 µM. The TGI (KM12) was 39 µM, the GI50 (KM12; read-out: GI50) was 18 µM and the CC50 (KM12; [3]) was 85 µM. For the same compound, the TGI (DMS-273) was 27 µM, the GI50 (DMS-273; read-out: GI50) was 10 µM and the CC50 (DMS-273; [3]) was 74 µM. For the same compound, the TGI (NCI-H460) was 41 µM, the GI50 (NCI-H460; read-out: GI50) was 20 µM and the CC50 (NCI-H460; [3]) was 82 µM. It also gave a TGI (MDA-MB-231) of 18 µM, a GI50 (MDA-MB-231; read-out: GI50) of 5.4 µM and a CC50 (MDA-MB-231; [3]) of 51 µM. It also gave a TGI (St-4) of 45 µM, a GI50 (St-4; read-out: GI50) of 18 µM and a CC50 (St-4; [3]) of 100 µM. For the same compound, the TGI (OVCAR-5) was 7.4 µM, the GI50 (OVCAR-5; read-out: GI50) was 2800 nM and the CC50 (OVCAR-5; [3]) was 27 µM. For the same compound, the TGI (SNB-78) was 34 µM, the GI50 (SNB-78; read-out: GI50) was 13 µM and the CC50 (SNB-78; [3]) was 90 µM. The TGI (SK-OV-3) was 33 µM, the GI50 (SK-OV-3; read-out: GI50) was 1900 nM and the CC50 (SK-OV-3; [3]) was 58 µM. The TGI (MKN-7) was 14 µM, the GI50 (MKN-7; read-out: GI50) was 3.4 µM and the CC50 (MKN-7; [3]) was 90 µM. It also gave a TGI (HCT-116) of 13 µM, a GI50 (HCT-116; read-out: GI50) of 3.4 µM and a CC50 (HCT-116; [3]) of 70 µM. It also gave a TGI (DU-145) of 31 µM, a GI50 (DU-145; read-out: GI50) of 16 µM and a CC50 (DU-145; [3]) of 57 µM. It also gave an IC50 (MV4-11) of 4.68 µM, a TGI (SF-295) of 33 µM and a GI50 (SF-295; read-out: GI50) of 18 µM. For the same compound, the CC50 (SF-295; [3]) was 60 µM, the TGI [1] was 4.1 µM and the GI50 ([1]; read-out: GI50) was 1900 nM. The CC50 [1, 3] was 8.8 µM, the TGI (NCI-H23) was 36 µM and the GI50 (NCI-H23; read-out: GI50) was 17 µM. It also gave a CC50 (NCI-H23; [3]) of 79 µM, a TGI (HCT-15) of 17 µM and a GI50 (HCT-15; read-out: GI50) of 3.7 µM. For the same compound, the CC50 (HCT-15; [3]) was 100 µM, the TGI (NCI-H522) was 5 µM and the GI50 (NCI-H522; read-out: GI50) was 2000 nM. For the same compound, the CC50 (NCI-H522; [3]) was 22 µM, the TGI (MCF7) was 29 µM and the GI50 (MCF7; read-out: GI50) was 10 µM. It also gave a CC50 (MCF7; [3]) of 87 µM, a TGI (ACHN) of 29 µM and a GI50 (ACHN; read-out: GI50) of 15 µM. The CC50 (ACHN; [3]) was 56 µM, the TGI (LOX IMVI) was 9 µM and the GI50 (LOX IMVI; read-out: GI50) was 1000 nM. For the same compound, the CC50 (LOX IMVI; [3]) was 7.5 µM, the TGI (HT-29) was 27 µM and the GI50 (HT-29; read-out: GI50) was 5.2 µM. For the same compound, the CC50 (HT-29; [3]) was 100 µM, the TGI [2] was 31 µM and the GI50 ([2]; read-out: GI50) was 17 µM. The CC50 [2, 3] was 59 µM, the TGI (MKN-74) was 37 µM and the GI50 (MKN-74; read-out: GI50) was 14 µM. For the same compound, the CC50 (MKN-74; [3]) was 96 µM, the TGI (MKN-28) was 36 µM and the GI50 (MKN-28; read-out: GI50) was 11 µM. The CC50 (MKN-28; [3]) was 100 µM.
